Reference: ChEMBL document CHEMBL1155338, “Antioxidant and antibacterial studies of arylazopyrazoles and arylhydrazonopyrazolones containing coumarin moiety” (2009)
Active and inactive are the calls of the source. The rule behind the calls is not given here.

Key:
Type in all cases: functional
[1] = system: Radical scavenging activity; experiment: Antioxidant activity assessed as DPPH radical scavenging after 30 mins; set-up: concentration or dose not given beside the values
Summary of the method: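 Compound in methanol mixed 1:1 with methanolic DPPH, both 0.2 mM stocks, giving 0.1 mM each final. Shaken, left 30 min, then A517 read. % scavenging = [(Ab + As) − Am]/Ab × 100, where Ab is DPPH alone, As is compound alone and Am is the mixture. Ascorbic acid reference. Three replicates, averaged.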

[2] = system: Staphylococcus aureus; experiment: Antimicrobial activity against Staphylococcus aureus NCIM 5021 after 24 hrs by disk diffusion method
Summary of the method: (§1)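 Disc diffusion on nutrient agar. Plates were swabbed evenly with a standard inoculum ([…] c.f.u./ml, 0.5 McFarland). 6.25 mm filter-paper discs were dry-heat sterilized (140 °C, 1 h), soaked in test compound at 250 mcg/disc, and placed on the agar. Solvent, growth and ciprofloxacin controls were included. Plates were incubated inverted 24 h at 37 °C and inhibition zones measured.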

[3] = system: Bacillus subtilis; experiment: Antimicrobial activity against Bacillus subtilis NCIM 2010 after 24 hrs by disk diffusion method; summary of the method: as §1

| Compound | Activity [1] | inhibition zone (IZ) [2] | inhibition zone (IZ) [3] |
| --- | --- | --- | --- |
| O=C1O[C@H]([C@@H](O)CO)C(O)=C1O | 96% | inactive | inactive |
| Cc1nn(C(=O)COc2ccc3c(C)cc(=O)oc3c2)c(C)c1/N=N/c1ccc(Cl)cc1 | 32% | inactive | inactive |
| CC1=NN(C(=O)COc2ccc3c(C)cc(=O)oc3c2)C(=O)/C1=N/Nc1ccc(C)cc1C | 57% | inactive | inactive |
| Cc1nn(C(=O)COc2ccc3c(C)cc(=O)oc3c2)c(C)c1/N=N/c1ccc(C(=O)O)cc1 | 32% | inactive | inactive |
| CC1=NN(C(=O)COc2ccc3c(C)cc(=O)oc3c2)C(=O)/C1=N/Nc1ccc(Cl)cc1 | 53% | 11.3 mm | 24.3 mm |
| Cc1nn(C(=O)COc2ccc3c(C)cc(=O)oc3c2)c(C)c1/N=N/c1ccc(Br)cc1 | 55% | 12.7 mm | 27 mm |
| CC1=NN(C(=O)COc2ccc3c(C)cc(=O)oc3c2)C(=O)/C1=N/Nc1ccc(Br)cc1 | inactive | 13.7 mm | 14 mm |
| Cc1nn(C(=O)COc2ccc3c(C)cc(=O)oc3c2)c(C)c1/N=N/c1ccc([N+](=O)[O-])cc1 | 32% | inactive | inactive |
| Cc1nn(C(=O)COc2ccc3c(C)cc(=O)oc3c2)c(C)c1/N=N/c1ccccc1C(=O)O | 28% | inactive | 16.7 mm |
| Cc1nn(C(=O)COc2ccc3c(C)cc(=O)oc3c2)c(C)c1/N=N/c1cccc([N+](=O)[O-])c1 | 38% | inactive | inactive |
| Cc1ccc(/N=N/c2c(C)nn(C(=O)COc3ccc4c(C)cc(=O)oc4c3)c2C)c(C)c1 | 24% | inactive | inactive |
| O=C(O)c1cn(C2CC2)c2cc(N3CCNCC3)c(F)cc2c1=O [CIPROFLOXACIN] | inactive | 30 mm | 33.7 mm |
| CC1=NN(C(=O)COc2ccc3c(C)cc(=O)oc3c2)C(=O)/C1=N/Nc1ccc([N+](=O)[O-])cc1 | 31% | inactive | inactive |
| CC1=NN(C(=O)COc2ccc3c(C)cc(=O)oc3c2)C(=O)/C1=N/Nc1cccc([N+](=O)[O-])c1 | 69% | inactive | inactive |
| CC1=NN(C(=O)COc2ccc3c(C)cc(=O)oc3c2)C(=O)/C1=N/Nc1ccc(C(=O)O)cc1 | inactive | inactive | inactive |
| CC1=NN(C(=O)COc2ccc3c(C)cc(=O)oc3c2)C(=O)/C1=N/Nc1ccccc1C(=O)O | 20% | 12.3 mm | 26.7 mm |
